Measured values from ChEMBL document CHEMBL1649503, “Alkoxyalkyl esters of 9-(s)-(3-hydroxy-2-phosphonomethoxypropyl) adenine are potent and selective inhibitors of hepatitis B virus (HBV) replication in vitro and in HBV transgenic mice in vivo” (Antimicrob Agents Chemother, 2009).

Tests used:
Hepatitis B virus [1] = assay: Antiviral activity against HBV harboring RNA polymerase N236T mutant gene infected in human HuH7 cells assessed as decrease in viral transient transfection […]; format: functional, organism-based; settings: Huh-7
In short: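 Lamivudine- and adefovir-resistant HBV mutants introduced into Huh7 cells by transient transfection. Compounds were tested in a 5-day assay.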

Hepatitis B virus [2] = assay: Antiviral activity against HBV infected in transgenic mouse assessed as decrease in liver viral DNA level at 4 mg/kg, po administered daily for 14 days measured post last dose; format: functional; settings: for ED50: Hepatitis B virus, Liver, 336 h; for ED90: dose 4 mg/kg
In short: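 Homozygous male and female HBV transgenic mice (founder 1.3.32; 22.2 ± 2.8 g) received drug in distilled water by oral gavage, 0.1 ml/10 g, at 7 µmol/kg (4 mg/kg) daily for 14 days. About 0.1 g liver was lysed at necropsy, and DNA was extracted with phenol-chloroform. HBV DNA was measured by qPCR normalized to GAPDH, using duplicate CTs against a dilution standard curve, in relative units/µg cell DNA.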

Hepatitis B virus [3] = assay: Antiviral activity against HBV harboring RNA polymerase L180M mutant gene infected in human HuH7 cells assessed as decrease in viral transient transfection after 5 days; settings: Huh-7, 5 days
Hepatitis B virus [4] = assay: Antiviral activity against HBV harboring RNA polymerase L180M/M204V mutant gene infected in human HuH7 cells assessed as decrease in viral transient transfection after 5 days; settings: Huh-7, 5 days
Hepatitis B virus [5] = assay: Antiviral activity against wild type HBV infected in human HuH7 cells assessed as decrease in viral transient transfection after 5 days; settings: Huh-7, 5 days
Hepatitis B virus [6] = assay: Antiviral activity against HBV harboring RNA polymerase M204I mutant gene infected in human HuH7 cells assessed as decrease in viral transient transfection after 5 days; settings: Huh-7, 5 days
Hepatitis B virus [7] = assay: Antiviral activity against HBV harboring RNA polymerase M204V mutant gene infected in human HuH7 cells assessed as decrease in viral transient transfection after 5 days; settings: Huh-7, 5 days
HepG2 [8] = assay: Drug metabolism in human HepG2 cells assessed as HPMPAp uptake at 10 uM after 24 hrs; format: ADME, cell-based; settings: hepg2, 24 h
In short: (§1)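 Nearly confluent HepG2 flasks got 14C-labeled drug (final 10 µM, 50 mCi/mmol) for 24 h. Cells were washed with cold PBS, lysed in water by two freeze-thaw cycles and sonication, then extracted with cold TCA (8% final) and centrifuged at 4°C. Supernatant was counted and analyzed by SAX ion-exchange HPLC, with metabolites assigned by retention versus reference standards.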

[9] = Selectivity index, ratio of CC50 for human HepG2(2.2.15) cells to EC50 for HBV infected in human HepG2(2.2.15) cells
In short: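 Ratio from two 2.2.15 readouts after nine daily doses in RPMI/2% FBS. Extracellular HBV DNA was measured by quantitative blot hybridization and cytotoxicity by neutral red uptake (three cultures per concentration), both 24 h after the final dose.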

HepG2 [10] = assay: Drug metabolism in human HepG2 cells assessed as HPMPA uptake at 10 uM after 48 hrs; format: ADME, cell-based; settings: hepg2, 48 h
Hepatitis B virus [11] = assay: Antiviral activity against HBV infected in human HepG2(2.2.15) cells assessed as decrease in extracellular viral DNA level after 24 hrs by blot hybridization assay; format: functional, organism-based; settings: HepG2 2.2.15, 24 h
In short: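 Confluent 2.2.15 cells in RPMI 1640 with 2% FBS got nine consecutive daily doses, with medium replaced daily with drug-containing medium. Six wells per concentration over two replicate plates. Cells were pelleted from the medium, which was kept at 4°C and not frozen. Extracellular HBV DNA was quantified by blot hybridization 24 h after the last dose.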

[12] = Cytotoxicity against human HepG2(2.2.15) cells after 24 hrs by neutral red assay; format: cell-based
In short: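 2.2.15 cells, RPMI 1640 with 2% FBS, dosed daily for nine consecutive days. Viability was read by neutral red uptake, absorbance of internalized dye at 510, 24 h after the last treatment, three cultures per concentration.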

HepG2 [13] = assay: Drug metabolism in human HepG2 cells assessed as HPMPApp uptake at 10 uM after 24 hrs; format: ADME, cell-based; settings: hepg2, 24 h; in short: as §1
HepG2 [14] = assay: Drug metabolism in human HepG2 cells assessed as unidentified metabolite uptake at 10 uM after 24 hrs; format: ADME, cell-based; settings: hepg2, 24 h; in short: as §1
HepG2 [15] = assay: Drug metabolism in human HepG2 cells assessed as HPMPApp uptake at 10 uM after 48 hrs; format: ADME, cell-based; settings: hepg2, 48 h
HepG2 [16] = assay: Drug metabolism in human HepG2 cells assessed as HPMPAp uptake at 10 uM after 48 hrs; format: ADME, cell-based; settings: hepg2, 48 h
HepG2 [17] = assay: Drug metabolism in human HepG2 cells assessed as unidentified metabolite uptake at 10 uM after 48 hrs; format: ADME, cell-based; settings: hepg2, 48 h
HepG2 [18] = assay: Drug metabolism in human HepG2 cells assessed as HPMPA uptake at 10 uM after 24 hrs; format: ADME, cell-based; settings: hepg2, 24 h; in short: as §1

EC50 (Hepatitis B virus [11]) [µM]	EC90 (Hepatitis B virus [11]) [µM]	Structure (SMILES)	EC50 (Hepatitis B virus [1]) [µM]	EC90 (Hepatitis B virus [1]) [µM]	ED50 (Hepatitis B virus [2]) [µmol/kg]	ED90 (Hepatitis B virus [2]) [µmol/kg]	EC50 (Hepatitis B virus [3]) [µM]	EC90 (Hepatitis B virus [3]) [µM]	EC50 (Hepatitis B virus [4]) [µM]	EC90 (Hepatitis B virus [4]) [µM]	EC90 (Hepatitis B virus [5]) [µM]	EC50 (Hepatitis B virus [6]) [µM]	EC90 (Hepatitis B virus [6]) [µM]	EC50 (Hepatitis B virus [7]) [µM]	EC90 (Hepatitis B virus [7]) [µM]	Selectivity Index [9]	CC50 at 24 h [12] [µM]	also measured
		CC(C)(C)C(=O)OCOP(=O)(COCCn1cnc2c(N)ncnc21)OCOC(=O)C(C)(C)C [ADEFOVIR DIPIVOXIL]	14	52	0.2	3.6	2.6	7.3	2.5	7.6	7	2.4	8	1.5	7.2			EC50 (Hepatitis B virus [5]): 2 µM
1.2	5.05	Nc1ncnc2c1ncn2C[C@@H](CO)OCP(=O)(O)O														>60	> 300	Drug uptake (HepG2 [8]): 27 pmol; Drug uptake (HepG2 [10]): 10 pmol; Drug uptake (HepG2 [13]): 34 pmol; Drug uptake (HepG2 [14]): 33 pmol; Drug uptake (HepG2 [15]): 13 pmol; Drug uptake (HepG2 [16]): 70 pmol; Drug uptake (HepG2 [17]): 62 pmol; Drug uptake (HepG2 [18]): 26 pmol
0.059	0.181	CC(C)CCCCCCCCCCCCCCOCCCOP(=O)(O)CO[C@H](CO)Cn1cnc2c(N)ncnc21			0.082	2.96										>1657	> 300	
		Nc1ccn([C@@H]2CS[C@H](CO)O2)c(=O)n1 [LAMIVUDINE]	0.3	1.5			16	41	> 100	> 100	3	> 100	> 100	> 100	> 100			
0.076	0.211	CCCCCCCCCCCCCCCCCCOCCOP(=O)(O)CO[C@H](CO)Cn1cnc2c(N)ncnc21			0.35	6.91										>1422	> 300	
